# Assay results reported in ChEMBL document CHEMBL3124838, “Discovery of 6-aryl-azabenzimidazoles that inhibit the TBK1/IKK-ε kinases” (Bioorg Med Chem Lett, 2014).
# Legend:
# [1] = biological target: T1, Discoidin domain-containing receptor 2 (Homo sapiens) (UniProt Q16832); test: Inhibition of human DDR2 assessed as residual activity at 1 uM relative to control
# T1 sequence (whole entry): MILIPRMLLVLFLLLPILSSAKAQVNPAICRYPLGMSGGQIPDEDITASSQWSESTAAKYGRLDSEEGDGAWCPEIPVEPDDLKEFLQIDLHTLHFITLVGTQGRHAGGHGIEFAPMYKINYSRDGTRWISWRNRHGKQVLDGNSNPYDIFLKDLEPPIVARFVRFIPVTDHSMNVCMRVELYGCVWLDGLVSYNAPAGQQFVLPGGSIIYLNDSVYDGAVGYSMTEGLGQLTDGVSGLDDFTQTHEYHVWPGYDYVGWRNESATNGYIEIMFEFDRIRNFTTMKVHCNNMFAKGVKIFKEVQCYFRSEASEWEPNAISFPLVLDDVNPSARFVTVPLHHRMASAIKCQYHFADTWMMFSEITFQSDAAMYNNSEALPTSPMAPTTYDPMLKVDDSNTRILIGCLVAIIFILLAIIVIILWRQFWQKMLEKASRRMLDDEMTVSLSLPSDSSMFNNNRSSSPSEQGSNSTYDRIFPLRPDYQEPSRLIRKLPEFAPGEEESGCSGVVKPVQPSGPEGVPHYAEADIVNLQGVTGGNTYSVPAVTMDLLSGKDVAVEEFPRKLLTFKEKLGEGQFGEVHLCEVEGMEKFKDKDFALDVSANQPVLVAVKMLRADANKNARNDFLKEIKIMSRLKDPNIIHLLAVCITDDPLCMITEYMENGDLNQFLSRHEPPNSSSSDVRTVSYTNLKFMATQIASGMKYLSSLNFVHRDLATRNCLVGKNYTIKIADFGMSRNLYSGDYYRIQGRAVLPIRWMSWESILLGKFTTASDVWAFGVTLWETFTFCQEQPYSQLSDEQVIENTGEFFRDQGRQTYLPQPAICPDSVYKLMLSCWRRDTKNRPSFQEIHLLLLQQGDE
# [2] = biological target: Serine/threonine-protein kinase PLK1 (Homo sapiens) (UniProt P53350); test: Inhibition of human PLK1 assessed as residual activity at 1 uM relative to control
# Chain of Serine/threonine-protein kinase PLK1 (Homo sapiens) (P53350 whole entry): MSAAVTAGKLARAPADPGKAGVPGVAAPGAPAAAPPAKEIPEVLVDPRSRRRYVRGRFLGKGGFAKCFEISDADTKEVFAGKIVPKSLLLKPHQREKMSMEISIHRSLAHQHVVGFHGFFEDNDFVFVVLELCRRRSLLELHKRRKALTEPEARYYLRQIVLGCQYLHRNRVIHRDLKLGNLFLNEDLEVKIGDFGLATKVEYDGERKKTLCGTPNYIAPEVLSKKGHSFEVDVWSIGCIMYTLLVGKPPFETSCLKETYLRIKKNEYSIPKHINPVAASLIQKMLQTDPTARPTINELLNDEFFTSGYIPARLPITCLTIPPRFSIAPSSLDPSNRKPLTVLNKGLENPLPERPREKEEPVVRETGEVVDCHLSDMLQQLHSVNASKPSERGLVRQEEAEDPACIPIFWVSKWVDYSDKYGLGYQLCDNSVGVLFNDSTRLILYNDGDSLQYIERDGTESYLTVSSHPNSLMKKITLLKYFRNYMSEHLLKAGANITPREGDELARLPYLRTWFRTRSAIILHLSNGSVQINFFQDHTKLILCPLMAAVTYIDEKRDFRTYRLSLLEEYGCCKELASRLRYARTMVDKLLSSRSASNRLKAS
# [3] = biological target: T2, Tyrosine-protein kinase receptor TYRO3 (Homo sapiens) (UniProt Q06418); test: Inhibition of human RSE assessed as residual activity at 1 uM relative to control
# T2 sequence (whole entry): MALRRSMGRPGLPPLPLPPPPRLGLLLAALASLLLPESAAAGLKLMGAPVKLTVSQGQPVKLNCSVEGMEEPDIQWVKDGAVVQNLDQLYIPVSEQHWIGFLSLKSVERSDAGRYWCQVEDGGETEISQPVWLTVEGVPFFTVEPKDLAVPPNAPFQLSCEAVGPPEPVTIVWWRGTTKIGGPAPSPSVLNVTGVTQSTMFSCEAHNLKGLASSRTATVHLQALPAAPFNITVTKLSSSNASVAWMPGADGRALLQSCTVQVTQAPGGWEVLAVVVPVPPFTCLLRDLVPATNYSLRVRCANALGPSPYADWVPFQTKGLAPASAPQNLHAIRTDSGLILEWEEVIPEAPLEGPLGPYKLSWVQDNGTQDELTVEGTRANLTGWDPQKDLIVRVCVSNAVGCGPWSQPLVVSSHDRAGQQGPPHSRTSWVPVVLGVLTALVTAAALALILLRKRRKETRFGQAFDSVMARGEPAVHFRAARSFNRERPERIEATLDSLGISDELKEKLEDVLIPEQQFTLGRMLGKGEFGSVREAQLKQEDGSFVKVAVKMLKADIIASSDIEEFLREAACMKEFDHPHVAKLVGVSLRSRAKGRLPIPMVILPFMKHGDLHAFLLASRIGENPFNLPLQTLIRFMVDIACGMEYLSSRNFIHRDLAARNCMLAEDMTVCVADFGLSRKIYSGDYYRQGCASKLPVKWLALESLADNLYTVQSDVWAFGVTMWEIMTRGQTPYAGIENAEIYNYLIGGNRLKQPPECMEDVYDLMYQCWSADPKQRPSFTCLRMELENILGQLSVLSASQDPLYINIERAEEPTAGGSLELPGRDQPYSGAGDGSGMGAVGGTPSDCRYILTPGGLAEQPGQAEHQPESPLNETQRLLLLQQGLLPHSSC
# [4] = biological target: Mast/stem cell growth factor receptor Kit (Homo sapiens) (UniProt P10721); test: Inhibition of human cKIT assessed as residual activity at 1 uM relative to control
# Chain of Mast/stem cell growth factor receptor Kit (Homo sapiens) (P10721 whole entry): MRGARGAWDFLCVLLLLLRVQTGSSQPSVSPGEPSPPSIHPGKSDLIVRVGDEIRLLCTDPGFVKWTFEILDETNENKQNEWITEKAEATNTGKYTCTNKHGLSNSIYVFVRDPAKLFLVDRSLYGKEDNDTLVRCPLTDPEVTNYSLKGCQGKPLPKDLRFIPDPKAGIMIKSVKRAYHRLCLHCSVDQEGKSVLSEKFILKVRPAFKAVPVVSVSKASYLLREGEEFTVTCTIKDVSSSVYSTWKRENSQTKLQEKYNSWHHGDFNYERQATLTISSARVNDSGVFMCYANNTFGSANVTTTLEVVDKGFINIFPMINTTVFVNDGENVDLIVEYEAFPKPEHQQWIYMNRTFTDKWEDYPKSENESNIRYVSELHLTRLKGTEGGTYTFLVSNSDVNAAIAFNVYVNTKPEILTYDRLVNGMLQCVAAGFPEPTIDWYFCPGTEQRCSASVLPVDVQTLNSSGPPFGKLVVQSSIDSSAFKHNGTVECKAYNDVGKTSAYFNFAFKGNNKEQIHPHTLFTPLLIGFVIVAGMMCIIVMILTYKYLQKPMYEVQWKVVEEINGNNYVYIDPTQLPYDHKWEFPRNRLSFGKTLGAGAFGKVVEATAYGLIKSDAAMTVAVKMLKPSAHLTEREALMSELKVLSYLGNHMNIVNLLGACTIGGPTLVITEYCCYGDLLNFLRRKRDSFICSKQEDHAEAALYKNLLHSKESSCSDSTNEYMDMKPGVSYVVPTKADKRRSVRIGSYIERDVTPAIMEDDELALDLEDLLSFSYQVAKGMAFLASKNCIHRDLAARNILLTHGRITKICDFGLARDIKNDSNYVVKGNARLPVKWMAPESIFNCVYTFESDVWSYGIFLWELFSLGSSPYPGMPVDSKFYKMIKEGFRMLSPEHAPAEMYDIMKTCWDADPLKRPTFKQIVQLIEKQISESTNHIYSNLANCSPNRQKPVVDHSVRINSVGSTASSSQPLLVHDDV
# [5] = biological target: T3, Inhibitor of nuclear factor kappa-B kinase subunit epsilon (Homo sapiens, UniProt Q14164); test: Inhibition of IKK-epsilon (unknown origin) using 5FAM-AKELDQGSLCTpSFVGTLQ-NH2 as substrate by microfluidic mobility shift assay
# T3 sequence (Q14164 whole entry): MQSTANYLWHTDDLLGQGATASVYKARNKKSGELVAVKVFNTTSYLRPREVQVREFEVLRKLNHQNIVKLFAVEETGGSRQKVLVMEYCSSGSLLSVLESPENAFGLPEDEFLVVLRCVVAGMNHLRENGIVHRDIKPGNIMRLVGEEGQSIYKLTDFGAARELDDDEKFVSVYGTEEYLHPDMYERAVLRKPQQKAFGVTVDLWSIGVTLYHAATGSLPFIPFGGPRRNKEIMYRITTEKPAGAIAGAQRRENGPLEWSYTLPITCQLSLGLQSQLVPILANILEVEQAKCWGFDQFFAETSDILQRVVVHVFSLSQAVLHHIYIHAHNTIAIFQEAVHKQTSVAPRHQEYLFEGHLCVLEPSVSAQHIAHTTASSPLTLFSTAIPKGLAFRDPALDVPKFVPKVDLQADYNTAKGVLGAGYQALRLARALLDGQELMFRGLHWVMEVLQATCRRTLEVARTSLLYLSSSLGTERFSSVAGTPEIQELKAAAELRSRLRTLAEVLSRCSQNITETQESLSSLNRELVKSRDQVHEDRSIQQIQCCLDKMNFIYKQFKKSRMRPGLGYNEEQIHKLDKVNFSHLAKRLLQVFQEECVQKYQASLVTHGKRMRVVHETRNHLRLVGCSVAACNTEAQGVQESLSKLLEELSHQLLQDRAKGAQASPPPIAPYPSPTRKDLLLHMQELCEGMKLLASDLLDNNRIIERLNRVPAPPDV
# In short: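 Recombinant IKK-ε (4 nM) in HEPES buffer with 1.5 µM 5FAM-labelled peptide substrate, ATP at its K_M, and 10 mM MgCl2. The 10-point titration used half-log serial dilutions. Reactions ran at room temperature for a set time, were quenched with EDTA-containing HEPES, and were read by microfluidic mobility shift. Percent inhibition came from the ratio of phosphorylated to total peptide.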
# [6] = system: Epidermal growth factor receptor (Homo sapiens), P00533 [L858R,T790M]; test: Inhibition of human EGFR T790M/L858R double mutant assessed as residual activity at 1 uM relative to control; assay type: protein assay
# [7] = biological target: Serine/threonine-protein kinase pim-2 (Homo sapiens) (UniProt Q9P1W9); test: Inhibition of human PIM-2 assessed as residual activity at 1 uM relative to control
# Chain of Serine/threonine-protein kinase pim-2 (Homo sapiens) (Q9P1W9 whole entry, looked up): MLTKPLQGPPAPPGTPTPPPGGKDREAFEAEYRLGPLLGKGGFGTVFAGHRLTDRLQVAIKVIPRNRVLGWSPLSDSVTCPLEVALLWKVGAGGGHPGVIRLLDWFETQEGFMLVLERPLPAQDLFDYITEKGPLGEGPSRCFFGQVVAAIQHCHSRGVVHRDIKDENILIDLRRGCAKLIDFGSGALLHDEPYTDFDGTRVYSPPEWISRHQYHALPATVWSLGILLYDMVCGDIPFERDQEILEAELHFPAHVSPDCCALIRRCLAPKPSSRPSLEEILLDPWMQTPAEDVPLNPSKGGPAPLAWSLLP
Activity [1] [%],Activity [2] [%],Activity [3] [%],Activity [4] [%],IC50 [5] [nM],Activity [6] [%],Activity [7] [%],SMILES
101,112,104,107,1750,76,94,COc1ccc(-c2nc3cc(-c4csc(C(=O)NCCC(C)C)c4)cnc3[nH]2)cc1
100,110,104,112,497,94,93,COc1ccc(-c2nc3cc(-c4csc(C(=O)NCC(C)(C)C)c4)cnc3[nH]2)cc1
101,105,112,103,273,90,90,COc1ccc(-c2nc3cc(-c4csc(C(=O)NCC(C)C)c4)cnc3[nH]2)cc1
